Screening data as filed in PubChem.
Rows were chosen to be rich in hits. Some 2.7% of all compounds tested hit in one or more screens of this group.
TCR-CD3 inh: inhibitors of human TCR-CD3 interaction, primary screen, biochemical, fluorescence, TAMRA-labeled TCR probe. T-cell receptor (TCR). inhibition, % at 9.4 µM. AID 651800, 2012. actives 0.37% (n = 360,000);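 note: recombinant mutant TCR 2C K166C tagged with TAMRA read by polarization; 0% = receptor in buffer alone and 100% = receptor with positive control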
PRMT1 inh: PRMT1 methyltransferase inhibitors, primary screen, biochemical, fluorescence polarization | actives 1.3% (n = 370,000) | inhibition, % at 2.79 µM | Protein arginine N-methyltransferase 1 (Homo sapiens), Q99873 | recombinant PRMT1, activity-based probe fluorescence polarization;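 active = inhibition above about 21% made by adding two undisclosed values, limit read from the data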
Target sequence (Q99873 whole entry, looked up): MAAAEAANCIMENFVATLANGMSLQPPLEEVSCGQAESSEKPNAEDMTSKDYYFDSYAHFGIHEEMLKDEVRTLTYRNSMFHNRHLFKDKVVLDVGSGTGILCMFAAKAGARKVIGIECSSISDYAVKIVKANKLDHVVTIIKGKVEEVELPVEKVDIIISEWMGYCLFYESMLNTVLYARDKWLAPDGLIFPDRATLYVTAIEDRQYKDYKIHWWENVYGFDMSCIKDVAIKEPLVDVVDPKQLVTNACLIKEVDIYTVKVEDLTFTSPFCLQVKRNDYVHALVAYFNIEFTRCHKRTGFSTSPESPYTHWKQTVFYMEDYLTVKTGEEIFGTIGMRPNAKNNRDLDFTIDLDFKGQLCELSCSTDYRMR
SIAE inh: human SIAE inhibitors, primary screen, biochemical, fluorescence polarization, FP-Rh probe, 1536-well HTS; actives 0.69% (n = 370,000); AID 1053197, 2014; Sialate O-acetylesterase (Homo sapiens), Q9HAT2; inhibition, % at 9.66 µM; SIAE FP-Rh probe binding;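 active = inhibition above a cutoff: mean of compounds within the control limits plus 3 SD of those, cut at about 17% in these data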;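 note: 0% = plate median of compound wells and 100% = probe without SIAE protein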
HTRA1 inhibitor: HTRA1 serine protease inhibitors, primary screen, biochemical, fluorescence polarization, HTS. Q92743. recombinant HTRA1, FP-rhodamine activity-based probe. inhibition, % at 5.96 µM. actives 0.5% (n = 340,000). AID 504803, 2011; in the data active = inhibition above about 36%;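 note: 0% = enzyme with DMSO and 100% = wells lacking enzyme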
ABHD4 inh: ABHD4 inhibitors, primary screen, biochemical, fluorescence polarization, mouse. purified mABHD4, FP-Rh probe fluorescence polarization. inhibition, % at 8.92 µM. AID 720543, 2013. actives 0.54% (n = 370,000);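 active = inhibition exceeding the mean over every tested compound plus 3 SD, cut at about 30% in these data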;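 note: 0% = plate median of compound wells and 100% = S159A mutant with DMSO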
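Test system: mABHD4 protein | Buffer or medium: HEPES pH 7.0 buffer, 150 mM NaCl, 0.01% Pluronic F-127 | Probe or stimulus: FP-Rh fluorescent activity-based probe, added after compound pre-incubation | Timing: Pre-incubation 45 min, probe exposure 60 min, at 25 °C | Technique: Fluorescence polarization, excitation 525 nm, emission 598 nm, BODIPY TMR filters | Repeats: Single well per compound (singlicate)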
BSA probe FL: compounds interfering with TAMRA-BSA probe, counter-screen for TCR-CD3 interaction inhibitor project, biochemical, fluorescence, TAMRA-labeled BSA; shares compounds with TCR-CD3 inh; TAMRA-labeled BSA probe fluorescence counterscreen; inhibition, % at 9.4 µM; actives 10% (n = 1,200); in the data active = inhibition above about 23%;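 note: 0% = buffer low control and 100% = reference high control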
TCR-CD3 inh conf: TCR-CD3 interaction inhibitors, retest, confirmation, biochemical, fluorescence, TAMRA-labeled TCR probe; actives 48% (n = 1,200); inhibition, % at 9.4 µM; TAMRA-labeled TCR probe fluorescence binding assay; shares compounds with TCR-CD3 inh
Starred values were filed as active, the others as inactive; . = no result shown. Cut-off read from the data, not from the text of the source, unless noted: active = inhibition above about 19%; inactive = the rest.

SMILES	TCR-CD3 inh	PRMT1 inh	SIAE inh	HTRA1 inhibitor	ABHD4 inh	BSA probe FL	TCR-CD3 inh conf
COc1ccccc1CCNC(=O)Cn1ccc2cc(S(=O)(=O)N3CCC(C)CC3)ccc21	2.0	0.2	-11.7	-28.5	-2.0	.	.
CC1OC(OCC2OC(Oc3c(-c4ccc(O)cc4)oc4cc(O)cc(O)c4c3=O)C(O)C(O)C2O)C(O)C(O)C1O (centres undefined)	21.1*	-0.2	7.8	5.2	6.6	-0.9	12.8
N[C@@H](Cc1ccc(O)c(O)c1)C(=O)O	74.9*	9.0	13.9	17.9	29.2	-11.1	32.4*
CN(C)S(=O)(=O)c1cccc(NC(=O)COC(=O)c2cc(-c3cccc(Br)c3)nc3ccccc23)c1	82.8*	0.3	-0.2	-12.1	-8.3	21.2	55.9*
O=C(Nc1cccc([N+](=O)[O-])c1)c1ccc2snnc2c1	2.7	-0.3	-10.7	1.6	3.6	.	.
Cc1c(C(=O)OCC(=O)Nc2cccc(S(N)(=O)=O)c2)oc2c1ccc1ccccc12	25.0*	-4.0	-22.8	-42.5	-35.8	2.5	5.1
Cc1ccnc2nc(C(=O)OCC(=O)N(Cc3ccccc3)C(C)C)nn12	0.1	-0.7	3.2	-3.9	3.9	.	.
CC1=Nc2ccccc2/C1=C/c1nc(-c2ccc(C)s2)oc1O	19.1*	-3.6	-17.8	21.3	14.5	20.2	3.1
C[C@@H]1CN([C@@H](C)CN(C)C)C(=O)c2cc(NC(=O)Nc3ccccc3)ccc2O[C@@H](C)CCCCO[C@H]1CN(C)S(=O)(=O)c1ccc(F)cc1	.	-2.2	8.1	.	3.6	.	.
Cc1cccc(-n2c(O)c(C=Nc3cc(O)ccc3C)c3ccccc3c2=O)n1	37.0*	1.3	16.4	-1.8	0.5	-20.9	6.2
C[C@@H]1CN([C@@H](C)CO)C(=O)Cc2cc(NC(=O)Nc3ccc(C(F)(F)F)cc3)ccc2O[C@@H]1CN(C)S(=O)(=O)c1ccc(Cl)cc1	48.0*	-2.2	-154.5	-154.8	-91.2	13.5	25.8*
COCCN1C=C2C(=O)C(C)(OC(=O)CCC(=O)OC)C(=O)C(Br)=C2C=C1c1ccc(OC)cc1 (centres undefined)	.	.	.	26.9	.	.	.
CN(C)CCCC(=O)c1ccc2c(c1)OCO2	5.6	-1.3	-0.8	0.0	1.6	.	.
Cc1cccc(-n2c(O)c(/C=N/NC(=O)c3ccccc3Cl)c3ccccc3c2=O)n1	28.4*	-1.0	5.4	23.9	-0.1	-3.5	37.3*
OCCN1CCN(c2cnc(-c3ccsc3)cn2)CC1	38.2*	1.9	9.3	.	3.5	5.7	1.8
COc1cccc2sc(Nc3nc4ccc(NC(C)=O)cc4s3)nc12	2.1	-1.8	-3.0	3.7	3.1	.	.
CCC(=O)N1CCCC(C(=O)Nc2ccc3cn[nH]c3c2)CC1 (centres undefined)	3.1	0.6	8.1	.	-0.1	.	.
CCNC(=S)NNC(=O)c1cccn(Cc2ccc(Cl)cc2Cl)c1=O	20.1*	-2.0	4.0	8.2	7.7	1.9	17.0
O=C(O)c1cccc(N2C(=O)/C(=C/c3ccc(SCc4ccc(Cl)cc4)o3)SC2=S)c1	19.6*	57.1*	-5.1	0.7	32.2*	-15.6	6.9
S=c1[nH]nc(-c2ccccc2Cl)n1/N=C/C=C/c1ccco1	16.2	19.7	4.7	.	25.8	.	.
Cc1cc(C)nc(SCCC(=O)Nc2ccccc2C)n1	107.2*	0.5	-2.3	4.4	3.6	3.5	0.5
COc1ccc(NC(C)=O)cc1S(=O)(=O)Nc1ccccc1C(=O)NCCc1ccccc1	1.1	-4.8	-12.4	-3.2	-4.9	.	.
NC(=O)c1ccc(-n2nnnc2SCC(=O)c2ccc(O)c(O)c2)cc1	28.4*	9.1	5.3	28.8	22.7	-10.1	38.9*
C[C@@H]1CN([C@H](C)CO)C(=O)c2cc(NC(=O)Nc3ccc(C(F)(F)F)cc3)ccc2O[C@H]1CN(C)Cc1ccc(Cl)c(Cl)c1	27.2*	-0.1	-11.5	-47.4	-14.5	23.6*	45.7*
O=C(COC(=O)CSc1ccc(Cl)cc1)Nc1ccccc1	-3.8	0.6	-7.3	-2.6	-3.3	.	.
SMILES	TCR-CD3 inh	PRMT1 inh	SIAE inh	HTRA1 inhibitor	ABHD4 inh	BSA probe FL	TCR-CD3 inh conf
O=C(COC(=O)c1cc(-c2cccs2)nn1-c1ccccc1)Nc1ccc(F)c([N+](=O)[O-])c1	21.1*	-2.1	-58.8	-43.5	-24.1	0.3	2.3
COc1ccc(NC(=O)CS(=O)CC(=O)Nc2ccc(NC(C)=O)cc2)cc1 (centres undefined)	-5.1	7.8	1.4	2.7	5.6	.	.
Nc1c(/C=C2/C=CC(=O)C(O)=C2)c(=O)nc2sc(CC(=O)N3CCCCC3)nn12	26.2*	0.9	1.4	14.2	4.6	-19.3	41.8*
C=CCNC(=S)NNC(=O)c1cccn(Cc2ccc(Cl)cc2Cl)c1=O	19.8*	0.0	4.8	10.0	14.8	-9.4	14.4
NC(=O)C1(N2CCCCC2)CCN(C2CC(=O)N(Cc3cccs3)C2=O)CC1 (centres undefined)	-1.7	20.0	2.3	8.6	1.6	.	.
CC1CCN(S(=O)(=O)c2ccc(NC(=O)Cn3nnc(-c4ccccc4F)n3)cc2)CC1	19.7*	-1.4	-52.5	-37.8	-6.5	8.9	23.7*
C[C@@H]1CN([C@H](C)CO)C(=O)c2cc(NC(=O)Nc3ccc(C(F)(F)F)cc3)ccc2O[C@H]1CN(C)S(=O)(=O)c1ccc(Cl)cc1	54.3*	2.5	-159.1	-88.7	-99.4	24.5*	52.3*
O=C(C=Cc1ccccc1)c1cc(Br)ccc1O	-4.0	-3.7	-3.6	-16.4	-6.7	.	.
COc1ccccc1C(=O)NNC(=S)NC(=O)c1cc(OC)c(OC)c(OC)c1	19.0*	-3.6	0.9	0.2	1.7	-6.8	8.8
CCOc1ccc(Br)cc1S(=O)(=O)Nc1ccc(C(=O)OCC(=O)Nc2ccc(C#N)cc2)cc1	33.3*	-0.6	-11.7	-64.0	-16.0	26.0*	33.8*
O=C1COc2ccc(C(=O)COC(=O)c3ccco3)cc2N1	1.2	6.4	-3.0	2.5	3.3	.	.
CCOC(=O)c1c(NC(=S)Nc2ccccc2)sc2c1CCCCC2	.	.	.	-11.2	.	.	.
